We go through one compound from ChEMBL document CHEMBL1149770, “Synthesis and antimicrobial studies of novel dichlorofluorophenyl containing aminotriazolothiadiazines” (2008).

Usually MIC stands for the lowest concentration that inhibits growth of the organism.

Molecules are shown by their SMILES. Values after ≈ are worked out from the molar mass of the structure shown.

In test [1] the test system is Staphylococcus aureus. The experiment in a line: Antibacterial activity against Staphylococcus aureus ATCC 25923 after 24 hrs by broth dilution technique. The format is functional. As to conditions: ATCC 25923, 24 h. The method in brief: (§1)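 MIC by broth dilution in nutrient broth with logarithmic serial twofold dilutions of compound. Inoculum approx. 5×10^5 c.f.u actively dividing bacteria. Incubated 24 h at 37 °C, growth monitored visually and spectrophotometrically. MIC taken as the lowest concentration (highest dilution) arresting growth. Ciprofloxacin reference.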

Test [2] has as its system Staphylococcus aureus. Kind of test: Antibacterial activity against Staphylococcus aureus ATCC 25923 assessed as inhibition zone diameter after 24 hrs […]. It counts as functional. The method in brief: (§2)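 Disc diffusion on nutrient agar. Inoculum 1-2 × 10^7 c.f.u/ml (0.5 McFarland) spread over the plate surface. Sterile 6.25 mm filter-paper discs soaked in a known concentration of compound. Solvent and growth controls included. Plates incubated inverted 24 h at 37 °C, then inhibition zone diameter measured in mm. Ciprofloxacin reference.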
(In broth dilution the organism is exposed to a series of concentrations in liquid medium.)

For the next test, the system named is Escherichia coli. The experiment in a line: Antibacterial activity against Escherichia coli ATCC 25922 after 24 hrs by broth dilution technique. The format is functional. As to conditions: ATCC 25922, 24 h. The gist of the method:
as §1

Test [3] concerns Pseudomonas aeruginosa. The experiment in a line: Antibacterial activity against Pseudomonas aeruginosa ATCC 27853 after 24 hrs by broth dilution technique. It counts as functional. As to conditions: ATCC 27853, 24 h. The method in brief: as §1
For test [4], the system named is Pseudomonas aeruginosa. Kind of test: Antibacterial activity against Pseudomonas aeruginosa ATCC 27853 assessed as inhibition zone diameter after 24 hrs […]. The format is functional. The method in brief:
as §2

Test [5] deals with Klebsiella pneumoniae. The experiment in a line: Antibacterial activity against Klebsiella pneumoniae after 24 hrs by broth dilution technique. The format is functional. The method in brief: as §1
In test [6] the test system is Klebsiella pneumoniae. Kind of test: Antibacterial activity against Klebsiella pneumoniae assessed as inhibition zone diameter after 24 hrs […]. It counts as functional. The method in brief: as §2
Test [7] has as its system Streptococcus pyogenes. Kind of test: Antibacterial activity against Streptococcus pyogenes after 24 hrs by broth dilution technique. The format is functional. The gist of the method: as §1
In test [8] the test system is Candida albicans. Kind of test: Antifungal activity against Candida albicans after 48 hrs […]. The format is functional.
The subject of test [9] is Candida albicans. Kind of test: Antifungal activity against Candida albicans assessed as inhibition zone diameter […] by agar dilution method. The format is functional. The gist of the method: (§3)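 Compounds in DMSO placed in punched wells on Sabouraud agar (peptone, glucose, agar, pH 5.7) lawned with saline spore suspension. Plates pre-dried 1 h at 37 °C. Controls in triplicate, incubation at 37 °C for 3-4 days, then inhibition zone diameter read in mm. Amphotericin B reference.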
A general note: Agar dilution tests growth on a series of plates holding different concentrations.

The test system of test [10] is Aspergillus flavus. Kind of test: Antifungal activity against Aspergillus flavus after 48 hrs […]. It counts as functional.
The subject of test [11] is Aspergillus flavus. Kind of test: Antifungal activity against Aspergillus flavus assessed as inhibition zone diameter […] by agar dilution method. The format is functional. The gist of the method: as §3
Test [12] concerns Aspergillus fumigatus. The experiment in a line: Antifungal activity against Aspergillus fumigatus after 48 hrs […]. It counts as functional.
Test [13] relates to Aspergillus fumigatus. Kind of test: Antifungal activity against Aspergillus fumigatus assessed as inhibition zone diameter […] by agar dilution method. It counts as functional. The gist of the method:
as §3

The subject of test [14] is Trichophyton mentagrophytes. Kind of test: Antifungal activity against Trichophyton mentagrophytes after 48 hrs […]. It counts as functional.
Test [15] deals with Trichophyton mentagrophytes. The experiment in a line: Antifungal activity against Trichophyton mentagrophytes assessed as inhibition zone diameter […] by agar dilution method. It counts as functional. The gist of the method: as §3
The test system of test [16] is Talaromyces marneffei. The experiment in a line: Antifungal activity against Penicillium marneffei after 48 hrs […]. The format is functional.
In test [17] the test system is Talaromyces marneffei. Kind of test: Antifungal activity against Penicillium marneffei assessed as inhibition zone diameter […] by agar dilution method. The format is functional. The method in brief:
as §3

Test [18] concerns Streptococcus pyogenes. Kind of test: Antibacterial activity against Streptococcus pyogenes assessed as inhibition zone diameter after 24 hrs by disc diffusion method.

With `Nn1c(SCC(=O)Nc2ccc(Cl)cc2)nnc1-c1cc(F)c(Cl)cc1Cl`, the MIC against Staphylococcus aureus [1] amounted to 12.5 µg/mL (≈ 28 µM); against Escherichia coli it was 12.5 µg/mL (≈ 28 µM); in the test on Pseudomonas aeruginosa [3], 12.5 µg/mL (≈ 28 µM); in the test on Klebsiella pneumoniae [5], 12.5 µg/mL (≈ 28 µM); against Streptococcus pyogenes [7], 25 µg/mL (≈ 56 µM); in the test on Candida albicans [8] it was 12.5 µg/mL (≈ 28 µM). Further, the minimum inhibitory concentration (MIC) with Aspergillus flavus [10] turned out to be 25 µg/mL (≈ 56 µM); in the test with Aspergillus fumigatus [12], 12.5 µg/mL (≈ 28 µM); in [14], 25 µg/mL (≈ 56 µM); against Talaromyces marneffei [16] it was 12.5 µg/mL (≈ 28 µM). For the same compound, the “inhibition zone (IZ)” value with Staphylococcus aureus [2] is 17 mm; in the test with Pseudomonas aeruginosa [4], 18 mm; in the test on Klebsiella pneumoniae [6] it was 12 mm; in the test on Candida albicans [9], 12 mm; in the test with Aspergillus flavus [11] it was 10 mm; with Aspergillus fumigatus [13], 15 mm. For the same compound, the “inhibition zone (IZ)” value in test [15] is recorded as 8 mm; with Talaromyces marneffei [17], 17 mm; in the test on Streptococcus pyogenes [18], 10 mm.
